# Measured values as given in ChEMBL document CHEMBL2016534 (ACS Med Chem Lett, 2011).
# Active and inactive are the calls of the source. No cut-off for these calls is given here.
# Experiments:
# [1] = target: T1, Phosphatidylinositol 4,5-bisphosphate 3-kinase catalytic subunit alpha isoform (Homo sapiens, UniProt P42336); experiment: Inhibition of PI3Kalpha-mediated AKT phosphorylation at S473 by cell based assay
# [2] = Metabolic stability in human liver microsomes assessed as extraction ratio; assay type: ADME, Microsome; settings: read-out: ERH
# In short: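 Human liver microsome CLint scaled up with liver physiology parameters (mg HLM/g liver, g liver/kg body weight) to mL/min/kg. Predicted hepatic clearance (CLH, mL/min/kg) then calculated by the well-stirred model. Extraction ratio taken as predicted CLH divided by hepatic blood flow (QH).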
# [3] = target: T1, Phosphatidylinositol 4,5-bisphosphate 3-kinase catalytic subunit alpha isoform; experiment: Inhibition of PI3Kalpha
# [4] = Metabolic stability in rat liver microsomes assessed as extraction ratio; assay type: ADME, Microsome; settings: read-out: ERH
# [5] = Metabolic stability in mouse liver microsomes assessed as extraction ratio; assay type: ADME, Microsome; settings: read-out: ERH
# MDR1 (human) = experiment: Efflux ratio of permeability from basolateral to apical side to apical to basolateral side of dog RRCK cells expressing human MDR1; assay type: ADME, cell-based, Canis lupus familiaris, MDCKII-LE
# [6] = target: T2, Serine/threonine-protein kinase mTOR (Homo sapiens, UniProt P42345); experiment: Inhibition of mTOR
# NCI-H23 = experiment: Cytotoxicity against human NCI-H23 cells harboring PTEN mutation by MTT assay; assay type: functional, cell-based
# NCI-H1975 = experiment: Cytotoxicity against human NCI-H1975 cells harboring PI3KCA mutation by MTT assay; assay type: functional, cell-based
# [7] = target: T3, Phosphatidylinositol 4,5-bisphosphate 3-kinase catalytic subunit delta isoform (Homo sapiens) (UniProt O00329); experiment: Inhibition of PI3Kdelta
# T3 sequence (whole entry): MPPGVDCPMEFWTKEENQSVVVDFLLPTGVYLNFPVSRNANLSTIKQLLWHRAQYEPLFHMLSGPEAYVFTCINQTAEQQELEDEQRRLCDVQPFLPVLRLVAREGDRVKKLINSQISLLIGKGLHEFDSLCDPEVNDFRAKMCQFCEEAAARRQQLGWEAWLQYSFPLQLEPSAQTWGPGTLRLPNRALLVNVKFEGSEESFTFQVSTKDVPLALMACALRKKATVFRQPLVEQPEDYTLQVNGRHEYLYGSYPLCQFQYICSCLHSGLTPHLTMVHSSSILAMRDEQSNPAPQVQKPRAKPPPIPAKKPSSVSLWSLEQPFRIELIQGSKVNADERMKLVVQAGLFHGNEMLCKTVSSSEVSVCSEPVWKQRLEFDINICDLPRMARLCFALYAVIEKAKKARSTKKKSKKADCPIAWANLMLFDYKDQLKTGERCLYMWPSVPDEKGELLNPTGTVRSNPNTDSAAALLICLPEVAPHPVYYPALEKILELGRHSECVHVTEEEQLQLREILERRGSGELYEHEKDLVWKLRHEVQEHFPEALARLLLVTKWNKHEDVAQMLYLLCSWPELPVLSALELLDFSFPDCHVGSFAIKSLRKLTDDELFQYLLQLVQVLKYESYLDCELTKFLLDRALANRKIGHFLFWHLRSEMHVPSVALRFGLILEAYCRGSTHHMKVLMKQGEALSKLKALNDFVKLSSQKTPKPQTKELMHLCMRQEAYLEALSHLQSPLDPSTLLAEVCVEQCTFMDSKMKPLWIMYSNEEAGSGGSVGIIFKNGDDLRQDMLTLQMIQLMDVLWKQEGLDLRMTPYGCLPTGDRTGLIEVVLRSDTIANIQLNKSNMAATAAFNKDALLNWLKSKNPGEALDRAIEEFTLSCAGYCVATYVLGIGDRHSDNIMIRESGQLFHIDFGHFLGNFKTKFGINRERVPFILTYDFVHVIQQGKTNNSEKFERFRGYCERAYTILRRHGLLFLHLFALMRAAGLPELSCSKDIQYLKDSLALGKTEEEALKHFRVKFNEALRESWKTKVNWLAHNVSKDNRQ
# NCI-H1650 = experiment: Cytotoxicity against PTEN deficient human NCI-H1650 cells by MTT assay; assay type: functional, cell-based
# NCI-H460 = experiment: Cytotoxicity against human NCI-H460 cells harboring PI3KCA mutation by MTT assay; assay type: functional, cell-based
# CYP2D6 = CYP2D6 (Homo sapiens, UniProt P10635); experiment: Inhibition of CYP2D6 at 3 uM; assay type: ADME
# CYP3A4 = CYP3A4 (Homo sapiens, UniProt P08684); experiment: Inhibition of CYP3A4 at 3 uM; assay type: ADME
# [8] = Drug excretion in bile duct cannulated rat bile; assay type: ADME; settings: read-out: Drug excretion
# CYP1A2 = target: T4, CYP1A2 (Homo sapiens, UniProt P05177); experiment: Inhibition of CYP1A2 at 3 uM; assay type: ADME
# T4 sequence (P05177 whole entry): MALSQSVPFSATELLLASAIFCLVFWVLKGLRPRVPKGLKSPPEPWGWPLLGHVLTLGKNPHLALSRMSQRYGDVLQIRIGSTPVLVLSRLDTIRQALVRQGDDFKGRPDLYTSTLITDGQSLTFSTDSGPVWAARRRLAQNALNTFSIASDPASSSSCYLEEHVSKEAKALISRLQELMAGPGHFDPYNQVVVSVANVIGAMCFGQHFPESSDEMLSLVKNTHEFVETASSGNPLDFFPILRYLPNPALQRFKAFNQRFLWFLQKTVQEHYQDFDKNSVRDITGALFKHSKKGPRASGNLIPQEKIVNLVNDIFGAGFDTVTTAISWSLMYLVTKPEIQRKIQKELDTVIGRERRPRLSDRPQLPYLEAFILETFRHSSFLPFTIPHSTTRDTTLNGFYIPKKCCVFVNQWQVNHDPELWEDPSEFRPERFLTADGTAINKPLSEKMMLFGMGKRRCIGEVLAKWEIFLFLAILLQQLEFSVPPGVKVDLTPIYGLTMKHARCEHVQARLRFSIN
# CYP2C9 = CYP2C9 (Homo sapiens, UniProt P11712); experiment: Inhibition of CYP2C9 at 3 uM; assay type: ADME
# [9] = Drug excretion in bile duct cannulated rat urine; assay type: ADME; settings: read-out: Drug excretion
# [10] = target: T2, Serine/threonine-protein kinase mTOR; experiment: Inhibition of mTOR at 1 uM
# T1 sequence (P42336 whole entry, canonical isoform): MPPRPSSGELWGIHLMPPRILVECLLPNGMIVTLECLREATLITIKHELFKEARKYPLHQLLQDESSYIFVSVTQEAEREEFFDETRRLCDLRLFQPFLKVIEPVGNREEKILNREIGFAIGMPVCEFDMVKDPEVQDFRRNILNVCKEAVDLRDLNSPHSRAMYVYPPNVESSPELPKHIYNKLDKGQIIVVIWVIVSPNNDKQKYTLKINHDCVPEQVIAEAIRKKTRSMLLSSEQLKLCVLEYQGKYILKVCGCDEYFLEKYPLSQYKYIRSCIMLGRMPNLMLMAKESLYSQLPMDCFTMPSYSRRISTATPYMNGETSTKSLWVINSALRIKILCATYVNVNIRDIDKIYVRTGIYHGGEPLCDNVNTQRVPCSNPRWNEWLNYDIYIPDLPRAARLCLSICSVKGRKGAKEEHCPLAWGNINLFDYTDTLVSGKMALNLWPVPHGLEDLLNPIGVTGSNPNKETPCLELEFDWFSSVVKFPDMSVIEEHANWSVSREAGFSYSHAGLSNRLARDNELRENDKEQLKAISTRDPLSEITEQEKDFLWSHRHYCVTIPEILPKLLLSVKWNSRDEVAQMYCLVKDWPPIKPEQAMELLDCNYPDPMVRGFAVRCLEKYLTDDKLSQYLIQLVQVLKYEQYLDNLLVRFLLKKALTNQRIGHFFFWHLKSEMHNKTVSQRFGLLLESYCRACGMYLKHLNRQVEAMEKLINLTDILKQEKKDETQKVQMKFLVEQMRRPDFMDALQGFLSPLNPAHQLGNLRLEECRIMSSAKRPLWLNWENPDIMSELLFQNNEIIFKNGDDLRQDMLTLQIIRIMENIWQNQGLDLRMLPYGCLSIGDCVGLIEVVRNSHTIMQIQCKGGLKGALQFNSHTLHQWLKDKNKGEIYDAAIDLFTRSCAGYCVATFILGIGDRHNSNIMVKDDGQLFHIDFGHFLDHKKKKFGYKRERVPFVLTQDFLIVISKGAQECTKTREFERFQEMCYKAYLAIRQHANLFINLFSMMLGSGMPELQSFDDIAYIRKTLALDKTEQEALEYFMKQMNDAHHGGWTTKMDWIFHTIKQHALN
# CYP2C9, sequence (P11712 whole entry): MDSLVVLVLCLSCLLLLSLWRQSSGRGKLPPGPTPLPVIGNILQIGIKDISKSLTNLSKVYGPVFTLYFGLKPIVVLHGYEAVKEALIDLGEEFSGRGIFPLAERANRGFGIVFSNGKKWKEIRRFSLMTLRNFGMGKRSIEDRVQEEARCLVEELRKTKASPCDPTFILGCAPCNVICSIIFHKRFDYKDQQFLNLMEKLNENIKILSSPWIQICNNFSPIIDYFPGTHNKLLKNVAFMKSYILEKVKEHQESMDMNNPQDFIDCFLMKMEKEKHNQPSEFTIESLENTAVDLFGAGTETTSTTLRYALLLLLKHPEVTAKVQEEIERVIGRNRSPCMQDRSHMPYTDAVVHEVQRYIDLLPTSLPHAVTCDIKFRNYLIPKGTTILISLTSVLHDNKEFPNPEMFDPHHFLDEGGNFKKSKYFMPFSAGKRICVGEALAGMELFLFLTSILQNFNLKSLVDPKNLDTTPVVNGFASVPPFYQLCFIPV
# CYP3A4, sequence (P08684 whole entry): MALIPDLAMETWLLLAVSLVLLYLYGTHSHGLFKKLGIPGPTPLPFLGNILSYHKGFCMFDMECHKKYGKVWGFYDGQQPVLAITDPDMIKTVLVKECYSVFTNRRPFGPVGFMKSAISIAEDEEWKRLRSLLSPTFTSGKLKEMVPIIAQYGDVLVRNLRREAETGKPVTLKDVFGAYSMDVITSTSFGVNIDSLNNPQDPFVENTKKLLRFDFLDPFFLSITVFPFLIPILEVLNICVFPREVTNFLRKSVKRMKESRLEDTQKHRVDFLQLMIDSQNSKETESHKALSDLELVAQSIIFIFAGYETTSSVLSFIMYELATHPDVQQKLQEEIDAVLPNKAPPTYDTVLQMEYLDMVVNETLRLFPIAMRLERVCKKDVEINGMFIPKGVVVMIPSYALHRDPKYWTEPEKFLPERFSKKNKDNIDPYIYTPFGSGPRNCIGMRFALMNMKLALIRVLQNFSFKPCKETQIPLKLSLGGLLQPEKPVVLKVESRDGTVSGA
# CYP2D6, sequence (P10635 whole entry): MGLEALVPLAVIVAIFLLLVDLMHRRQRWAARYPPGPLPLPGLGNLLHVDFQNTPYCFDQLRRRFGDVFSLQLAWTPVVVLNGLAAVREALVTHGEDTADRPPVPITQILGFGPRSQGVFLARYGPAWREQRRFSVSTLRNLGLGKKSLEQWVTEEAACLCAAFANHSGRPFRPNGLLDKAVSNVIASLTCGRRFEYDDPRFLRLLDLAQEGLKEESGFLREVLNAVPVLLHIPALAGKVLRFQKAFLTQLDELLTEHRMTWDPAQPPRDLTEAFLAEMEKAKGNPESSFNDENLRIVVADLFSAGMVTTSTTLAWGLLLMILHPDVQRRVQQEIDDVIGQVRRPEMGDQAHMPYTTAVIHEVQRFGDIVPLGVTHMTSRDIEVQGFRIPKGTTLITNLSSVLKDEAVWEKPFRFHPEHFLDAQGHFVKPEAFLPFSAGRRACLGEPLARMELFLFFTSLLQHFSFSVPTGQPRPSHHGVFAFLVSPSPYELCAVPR
structure (smiles),measurement,setting,value
N#Cc1ccc(-c2c(-c3nnc[nH]3)sc(N3CCOCC3)c2C#N)c(F)c1,IC50,[1],79 nM
same,hepatic extraction ratio,[2],0.35
same,Ki,[3],0.6 nM
same,hepatic extraction ratio,[4],0.529
same,hepatic extraction ratio,[5],0.639
same,efflux ratio,MDR1 (human),2.6
same,Ki,[6],1440 nM
N#Cc1c(N2CCOCC2)sc(C(=O)O)c1-c1ccc(Cl)cc1,Ki,[3],230 nM
N#Cc1c(N2CCOCC2)sc(-c2ncn[nH]2)c1-c1ccc(Cl)cc1Cl,Activity,NCI-H23,Active
same,Activity,NCI-H1975,Active
same,inhibition,[7],Active
same,Activity,NCI-H1650,Active
same,Activity,NCI-H460,Active
N#Cc1c(N2CCOCC2)sc(-c2nnc[nH]2)c1-c1ccc(Cl)cc1Cl,IC50,[1],35 nM
same,hepatic extraction ratio,[2],0.3
same,Ki,[3],0.35 nM
same,hepatic extraction ratio,[4],0.89
same,inhibition at 3 µM,CYP2D6,< 30%
same,inhibition at 3 µM,CYP3A4,< 30%
same,dose excreted,[8],< 1%
same,hepatic extraction ratio,[5],0.88
same,inhibition at 3 µM,CYP1A2,< 30%
same,efflux ratio,MDR1 (human),2.56
same,Ki,[6],2470 nM
same,inhibition at 3 µM,CYP2C9,< 30%
same,dose excreted,[9],< 1%
N#Cc1c(N2CCOCC2)sc(-c2cc[nH]n2)c1-c1ccc(Cl)cc1,hepatic extraction ratio,[2],0.7
same,Ki,[3],1.8 nM
N#Cc1c(N2CCOCC2)sc(C(N)=O)c1-c1ccc(Cl)cc1,IC50,[1],760 nM
same,Ki,[3],13 nM
same,inhibition,[10],47%
N#Cc1c(N2CCOCC2)sc(-c2cn[nH]c2)c1-c1ccc(Cl)cc1,Ki,[3],175 nM
N#Cc1c(N2CCOCC2)sc(-c2cn[nH]n2)c1-c1ccc(Cl)cc1,hepatic extraction ratio,[2],0.7
same,Ki,[3],3 nM
N#Cc1c(N2CCOCC2)sc(-c2nc[nH]n2)c1-c1ccc(Cl)cc1,IC50,[1],73 nM
same,hepatic extraction ratio,[2],0.3
same,Ki,[3],1.7 nM
same,Ki,[6],434 nM
N#Cc1ccc(-c2c(-c3ncn[nH]3)sc(N3CCOCC3)c2C#N)c(F)c1,inhibition,[7],Active
Cc1nnc(-c2sc(N3CCOCC3)c(C#N)c2-c2ccc(Cl)cc2)o1,Ki,[3],1280 nM
